Here are results for 36 compounds from ChEMBL document CHEMBL1154218, “Design and synthesis of dipeptidyl nitriles as potent, selective, and reversible inhibitors of cathepsin C” (Bioorg Med Chem Lett, 2009).

Molecules are shown by their SMILES.

Data set [1] concerns the target Dipeptidyl peptidase 1 (Homo sapiens, UniProt P53634). In words: Inhibition of human recombinant cathepsin C. The method in brief:
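Enzyme: purified human recombinant cathepsin C. IC50 in nM given as mean with standard deviation of at least three experiments.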

Data set [2] in a line: Clearance in iv dosed rat. It counts as ADME, organism-based. To be noted: in vivo. The method in brief: (§1)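 Rats dosed intravenously. Plasma samples were analysed for parent and metabolites to give clearance (ml/min/kg) and half-life.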
The nature of data set [3]: Half life in iv dosed rat. It counts as ADME, organism-based. To be noted: in vivo. In outline:
as §1

A short description of data set [4]: Metabolic stability in rat whole blood assessed as compound remaining after 30 mins. It is filed as ADME, tissue-based. To be noted: read-out: Activity. The method in brief: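 Compound incubated in fresh rat whole blood for 30 min at 25 °C. Read-out is % of intact parent remaining, with amide hydrolysis products (P2 amino acid, P1 amino nitrile) monitored.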

For data set [5], the system named is U-937. Nature of the data set: Cytotoxicity against human U937 cells at 30 uM up to 72 hrs. It is filed as functional, cell-based. In outline: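 Human U937 cells were exposed to compound at 30 µM for up to 72 h and assessed for cytotoxicity.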
Data set [6] is filed under the species Rattus norvegicus. In words: Metabolic stability in rat whole blood.

Dipeptidyl peptidase 1, sequence (P53634 25-134 limits assumed): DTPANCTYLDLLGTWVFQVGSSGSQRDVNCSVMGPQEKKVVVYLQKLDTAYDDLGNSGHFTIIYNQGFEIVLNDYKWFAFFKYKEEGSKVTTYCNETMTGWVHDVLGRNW
Dipeptidyl peptidase 1, sequence (P53634 231-394 limits assumed): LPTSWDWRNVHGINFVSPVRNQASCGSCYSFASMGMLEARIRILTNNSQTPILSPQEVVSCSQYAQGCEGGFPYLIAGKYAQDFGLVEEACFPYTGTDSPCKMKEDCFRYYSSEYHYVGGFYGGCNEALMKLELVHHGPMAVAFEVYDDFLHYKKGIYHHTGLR
Dipeptidyl peptidase 1, sequence (P53634 395-463 limits assumed): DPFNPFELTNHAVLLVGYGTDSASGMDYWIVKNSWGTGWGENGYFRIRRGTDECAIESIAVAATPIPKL

With `N#C[C@H](CCc1ccccc1)NC(=O)[C@@H](N)Cc1cccs1`, in data set [1], the IC50 is 0.011 µM.
Consider `N#C[C@H](Cc1ccc(F)cc1)NC(=O)[C@@H]1CCCN1`, for which the IC50 in data set [1] was over 10 µM.
For `CSCC[C@H](N)C(=O)NCCc1c[nH]c2ccccc12`, the IC50 in data set [1] came out at 11 µM.
`N#C[C@H](Cc1ccccc1)NC(=O)[C@@H](N)Cc1cccs1`: the IC50 in data set [1] stood at 0.0009 µM. Further, in data set [2], the clearance was over 100 mL/min/kg. Moreover, in data set [3], the half-life is under 30 min. For the same compound, the remaining at 0.5 h in data set [4] was 0%.
With `N#C[C@H](CC1CCCCC1)NC(=O)[C@@H](N)Cc1cccs1`, the IC50 in data set [1] came to 0.0051 µM.
As to `N#C[C@H](Cc1ccc2ccccc2c1)NC(=O)[C@@H](N)Cc1cccs1`, in data set [1], the 50% inhibitory concentration (IC50) was 0.001 µM. The compound also returned a clearance in data set [2] of over 100 mL/min/kg. In data set [3], the half-life was under 30 min.
As to `CS[C@@H]1CN[C@H](C(=O)N[C@H](C#N)Cc2ccc(-c3ccccc3)cc2)C1`, the IC50 in data set [1] is 0.0017 µM.
With `N#CCNC(=O)[C@@H](N)Cc1cccs1`, the IC50 in data set [1] amounted to 0.017 µM. In addition, in data set [4], the remaining at 0.5 h turned out to be 6%.
Take `CS[C@@H]1CN[C@H](C(=O)NC2(C#N)CC2)C1`: in data set [1], the IC50 came out at 0.336 µM.
In the case of `CS[C@@H]1CN[C@H](C(=O)N[C@H](C#N)Cc2ccccc2)C1`, the IC50 in data set [1] is 0.029 µM.
On the same count and under the same terms, next, `N#C[C@H](Cc1ccccc1)NC(=O)[C@@H]1C[C@H](Cl)CN1`: 0.495 µM.
For the compound `CC(C)(C#N)NC(=O)[C@@H](N)Cc1cccs1`, the IC50 in data set [1] came to 1.42 µM.
Turning to `CC1(C)CC1(C#N)NC(=O)[C@@H](N)Cc1cccs1` (stereo partly drawn), the IC50 in data set [1] was 0.063 µM.
In the case of `CC(C)(C)[C@@H](C#N)NC(=O)[C@@H](N)Cc1cccs1`, the IC50 in data set [1] is over 3 µM. Besides, in data set [4], the remaining at 0.5 h was 83%.
As for `CSCC[C@H](N)C(=O)N[C@H](C#N)Cc1c[nH]c2ccccc12`, the IC50 in data set [1] turned out to be 0.2 µM.
On to `CCSCC[C@H](N)C(=O)N[C@H](C#N)Cc1c[nH]c2ccccc12`, for which the IC50 in data set [1] came out at 1.58 µM.
For `N#C[C@H](Cc1ccccc1)NC(=O)[C@@H]1C[C@H](F)CN1`, the IC50 in data set [1] worked out at 0.133 µM.
For the compound `N#CC1(NC(=O)[C@@H](N)Cc2cccs2)CCC1`, the IC50 in data set [1] is 1.83 µM.
Regarding `N#C[C@@H](NC(=O)[C@@H](N)Cc1cccs1)C(c1ccccc1)c1ccccc1`, the IC50 in data set [1] stood at 0.0038 µM. For the same compound, the clearance in data set [2] was over 100 mL/min/kg. Besides, the half-life in data set [3] was under 30 min.
Compound `N#C[C@@]1(NC(=O)[C@@H](N)Cc2cccs2)C[C@@H]1c1ccccc1` gave a clearance in data set [2] of 35 mL/min/kg. This compound showed a half-life in data set [3] of 84 min. For the same compound, the remaining at 0.5 h in data set [4] is over 98%. Also, the Activity result in data set [5] was “Not toxic”. Further, the Stability result in data set [6] is recorded as “Stable”.
In the case of `CO[C@@H]1CN[C@H](C(=O)N[C@H](C#N)Cc2ccccc2)C1`, the IC50 in data set [1] is 1.08 µM.
`N#C[C@H](Cc1ccc(-c2ccccc2)cc1)NC(=O)[C@@H]1C[C@H](F)CN1`: the IC50 in data set [1] stood at 0.0082 µM.
As to `N#C[C@H](Cc1ccccc1)NC(=O)[C@@H]1CCCN1`, the IC50 in data set [1] amounted to 4.81 µM.
On to `N#CC1(NC(=O)[C@@H](N)Cc2cccs2)CC1`, for which the IC50 in data set [1] was 0.012 µM. This compound also gave a clearance in data set [2] of 113 mL/min/kg. This compound showed a half-life in data set [3] of 30 min. Besides, the remaining at 0.5 h in data set [4] was determined as 92%.
Consider `N#CC1(NC(=O)[C@@H](N)Cc2cccs2)CC1c1ccccc1` (mixture of isomers), for which the 50% inhibitory concentration (IC50) in data set [1] amounted to 1.23 µM.
Same read-out and setting: the result for `N#C[C@]1(NC(=O)[C@@H]2C[C@H](F)CN2)C[C@H]1c1ccccc1` reads 2.19 µM; that for `N#CC1(NC(=O)[C@@H]2C[C@H](F)CN2)CC1`, 0.88 µM.
Consider `N#C[C@]1(NC(=O)[C@@H](N)Cc2cccs2)C[C@H]1c1ccccc1`, for which, in data set [1], the IC50 was 0.017 µM.
On to `N#C[C@H](Cc1nc2ccccc2s1)NC(=O)[C@@H](N)Cc1cccs1`, for which the IC50 in data set [1] was 0.0007 µM. This compound gave a clearance in data set [2] of over 100 mL/min/kg. The same compound came in with a half-life in data set [3] of under 30 min.
Turning to `CCS[C@@H]1CN[C@H](C(=O)N[C@H](C#N)Cc2ccccc2)C1`, in data set [1], the IC50 was found to be 0.271 µM.
In the case of `CC(C)[C@H](N)C(=O)N[C@H](C#N)Cc1c[nH]c2ccccc12`, the IC50 in data set [1] is 0.33 µM.
The same measure, in the same setting: next, `CCSC[C@H](N)C(=O)N[C@H](C#N)Cc1c[nH]c2ccccc12`: 0.63 µM.
For the compound `CC(C)[C@@H](C#N)NC(=O)[C@@H](N)Cc1cccs1`, the IC50 in data set [1] worked out at 0.215 µM. Besides, the remaining at 0.5 h in data set [4] turned out to be 11%.
Taken in the same sequence, the figures for `N#C[C@H](Cc1c[nH]c2ccccc12)NC(=O)[C@@H](N)Cc1cccs1` were 0.0058 µM and 0%.
Consider `N#C[C@H](Cc1ccc(-c2ccccc2)s1)NC(=O)[C@@H](N)Cc1cccs1`, for which the IC50 in data set [1] was found to be 0.0003 µM. The clearance in data set [2] is over 100 mL/min/kg. The compound further returned a half-life in data set [3] of under 30 min.
Consider `C[C@@H]1CN[C@H](C(=O)N[C@H](C#N)Cc2ccccc2)C1`, for which the half-inhibitory concentration (IC50) in data set [1] came to 2.5 µM.
